# Measurements of several laboratories.
# Lines come from different studies, so protocols differ.
# Effect on: cell growth or viability
SMILES,cell line,test,conditions,endpoint,value
CN(C)CCNC(=O)c1ccc(-c2nc3ccc4[nH]ncc4c3c3c2CCCC3)cc1,K562,resazurin,72 h,GI50,1300 nM
O=C(/C=C/c1cccc(C(=O)NO)c1)NO,OCI-Ly1,ATP luminescence,"0.1 µM, 5 days",viability,181%
CN(C)CCNC(=O)c1ccc(-c2nc3ccc4[nH]ncc4c3c3c2CCCCC3)c(F)c1,K562,resazurin,72 h,GI50,1400 nM
COC(=O)CNC(=O)C(=O)OC,OCI-Ly1,ATP luminescence,"0.1 µM, 5 days",viability,198%
CCCCCCCCCCCCCCCCCCOc1ccccc1CC(=O)OCC[N+](CC)(CC)CC,HOP-92,SRB,10 µM,inhibition,93.2%
O=C(CCCCCCSc1ccc2ccccc2c1)NO,OCI-Ly1,ATP luminescence,"0.1 µM, 5 days",viability,194%
NC(=O)c1ccc(-c2nc3ccc4[nH]ncc4c3c3c2CCCC3)cc1,K562,resazurin,72 h,GI50,7600 nM
CCCCCCCCCCCCCCCCCCOc1cccc(CC(=O)OCC[N+](CC)(CC)CC)c1,HOP-62,SRB,10 µM,inhibition,30.9%
O=C(Nc1ccc(C2CCCCC2)cc1)[C@H]1O[C@H](O[C@@H]2[C@@H](OCc3ccc4ccccc4c3)[C@H](O[C@H]3O[C@H](CNS(=O)(=O)O)[C@@H](OCc4ccc5ccccc5c4)C[C@H]3NS(=O)(=O)O)[C@@H](NS(=O)(=O)O)C[C@H]2NS(=O)(=O)O)[C@H](OCc2ccc3ccccc3c2)[C@@H](NS(=O)(=O)O)[C@@H]1OCc1ccc2ccccc2c1,4T1,CCK-8,"120 µM, 48 h",viability,5 to 10%
CCCCCCCCCCCCCCCCCCOCC(COP(=O)([O-])OCC[N+](C)(C)C)OC (stereo not drawn),HOP-62,SRB,10 µM,inhibition,56%
CN(C)CCNC(=O)c1ccc(-c2nc3ccc4[nH]ncc4c3c3c2COCC3)cc1,K562,resazurin,72 h,GI50,3500 nM
O=C(CCCCCCC(=O)Nc1ccccc1)NO,OCI-Ly1,ATP luminescence,"0.1 µM, 5 days",viability,162%
C[C@H](Nc1ccc2c(c1)OCCn1cc(N3C(=O)OC[C@H]3C(F)F)nc1-2)C(N)=O,ESS-1,ATP luminescence,5 days,EC50,341 nM
CC(=O)OC[C@H]1O[C@@H](n2cnc(N)nc2=O)[C@H](OC(C)=O)[C@@H]1OC(C)=O,OCI-Ly1,ATP luminescence,"0.5 µM, 5 days",viability,169%
CCCCCCCCCCCCCCCCCCOc1cccc(CC(=O)OCCC[N+](C)(C)C)c1,HOP-62,SRB,10 µM,inhibition,15.9%
